Assay results taken from ChEMBL document CHEMBL2040768, “Synthesis, antimicrobial and cytotoxic activities of sulfone linked bis heterocycles” (Eur J Med Chem, 2012).
The source made the active and inactive calls. No cut-off for these calls is given here.

Legend:
A549 = test: Cytotoxicity against human A549 cells up to 0.2 mM after 72 hrs by MTT assay
Penicillium chrysogenum [1] = test: Antifungal activity against Penicillium chrysogenum at 100 ug/ml after 48 hrs by agar well diffusion method; assay type: functional; conditions: for zone of inhibition at 100 µg/mL: read-out: DIZ
Outline: (§1)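 Fungal agar well diffusion. Plates swabbed with fungal culture, 6 mm wells filled with DMSO solutions of compound (50 and 100 per well). Ketoconazole positive and DMSO negative controls. Plates incubated 28 °C for 48 h; zone of inhibition diameter (mm) read, average of duplicates.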

Aspergillus niger [2] = test: Antifungal activity against Aspergillus niger at 50 ug/ml after 48 hrs by agar well diffusion method; assay type: functional; conditions: for zone of inhibition at 50 µg/mL: read-out: DIZ
Outline: as §1

Staphylococcus aureus [3] = test: Antibacterial activity against Staphylococcus aureus at 50 ug/ml after 24 hrs by agar well diffusion method; assay type: functional; conditions: read-out: DIZ
Outline: (§2)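 Agar well diffusion. Nutrient plates swabbed with 24 h broth culture of the bacterium; 6 mm wells bored and loaded with DMSO solutions of compound (wells at 50 and 100 per well). Chloramphenicol positive control, DMSO negative control. Plates held 37 °C, 24 h; inhibition zone diameter (mm) measured, mean of duplicates.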

Penicillium chrysogenum [4] = test: Antifungal activity against Penicillium chrysogenum at 50 ug/ml after 48 hrs by agar well diffusion method; assay type: functional; conditions: for zone of inhibition at 50 µg/mL: read-out: DIZ
Outline: as §1

Bacillus subtilis [5] = test: Antibacterial activity against Bacillus subtilis at 50 ug/ml after 24 hrs by agar well diffusion method; assay type: functional; conditions: read-out: DIZ
Outline: as §2

Pseudomonas aeruginosa [6] = test: Antibacterial activity against Pseudomonas aeruginosa at 50 ug/ml after 24 hrs by agar well diffusion method; assay type: functional; conditions: for zone of inhibition at 50 µg/mL: read-out: DIZ
Outline: as §2

Klebsiella pneumoniae [7] = test: Antibacterial activity against Klebsiella pneumoniae at 100 ug/ml after 24 hrs by agar well diffusion method; assay type: functional; conditions: for zone of inhibition at 100 µg/mL: read-out: DIZ
Outline: as §2

Staphylococcus aureus [8] = test: Antibacterial activity against Staphylococcus aureus at 100 ug/ml after 24 hrs by agar well diffusion method; assay type: functional; conditions: read-out: DIZ
Outline: as §2

Bacillus subtilis [9] = test: Antibacterial activity against Bacillus subtilis at 100 ug/ml after 24 hrs by agar well diffusion method; assay type: functional; conditions: read-out: DIZ
Outline: as §2

Klebsiella pneumoniae [10] = test: Antibacterial activity against Klebsiella pneumoniae at 50 ug/ml after 24 hrs by agar well diffusion method; assay type: functional; conditions: for zone of inhibition at 50 µg/mL: read-out: DIZ
Outline: as §2

Pseudomonas aeruginosa [11] = test: Antibacterial activity against Pseudomonas aeruginosa at 100 ug/ml after 24 hrs by agar well diffusion method; assay type: functional; conditions: for zone of inhibition at 100 µg/mL: read-out: DIZ
Outline: as §2

Aspergillus niger [12] = test: Antifungal activity against Aspergillus niger at 100 ug/ml after 48 hrs by agar well diffusion method; assay type: functional; conditions: for zone of inhibition at 100 µg/mL: read-out: DIZ
Outline: as §1

| SMILES | Activity (A549) | zone of inhibition at 50 µg/mL (Staphylococcus aureus [3]) [mm] | zone of inhibition at 50 µg/mL (Bacillus subtilis [5]) [mm] | zone of inhibition at 100 µg/mL (Staphylococcus aureus [8]) [mm] | zone of inhibition at 100 µg/mL (Bacillus subtilis [9]) [mm] | zone of inhibition at 100 µg/mL (Penicillium chrysogenum [1]) [mm] | zone of inhibition at 50 µg/mL (Aspergillus niger [2]) [mm] | zone of inhibition at 50 µg/mL (Penicillium chrysogenum [4]) [mm] | zone of inhibition at 50 µg/mL (Pseudomonas aeruginosa [6]) [mm] | zone of inhibition at 100 µg/mL (Klebsiella pneumoniae [7]) [mm] | zone of inhibition at 50 µg/mL (Klebsiella pneumoniae [10]) [mm] | zone of inhibition at 100 µg/mL (Pseudomonas aeruginosa [11]) [mm] | zone of inhibition at 100 µg/mL (Aspergillus niger [12]) [mm] | other results |
| --- | --- | --- | --- | --- | --- | --- | --- | --- | --- | --- | --- | --- | --- | --- |
| O=S(=O)(Cc1nnc(CS(=O)(=O)c2c[nH]cc2S(=O)(=O)c2ccccc2)o1)Nc1ccccc1 | inactive | 12 | 13 | 14 | 15 | – | – | – | – | – | – | – | – | diameter of the inhibition zone (DIZ) (Penicillium chrysogenum [1]): inactive; diameter of the inhibition zone (DIZ) (Aspergillus niger [2]): inactive; diameter of the inhibition zone (DIZ) (Penicillium chrysogenum [4]): inactive; diameter of the inhibition zone (DIZ) (Pseudomonas aeruginosa [6]): inactive; diameter of the inhibition zone (DIZ) (Klebsiella pneumoniae [7]): inactive; diameter of the inhibition zone (DIZ) (Klebsiella pneumoniae [10]): inactive; diameter of the inhibition zone (DIZ) (Pseudomonas aeruginosa [11]): inactive; diameter of the inhibition zone (DIZ) (Aspergillus niger [12]): inactive |
| Cc1ccc(NS(=O)(=O)Cc2nnc(CS(=O)(=O)C3CNN=C3S(=O)(=O)c3ccc(C)cc3)n2N)cc1 (stereo unspecified) | inactive | 13 | 16 | 15 | 18 | 18 | 13 | 15 | 12 | 20 | 18 | 15 | 16 | – |
| O=S(=O)(Cc1nnc(CS(=O)(=O)c2c[nH]cc2S(=O)(=O)c2ccccc2)s1)Nc1ccccc1 | inactive | 15 | 18 | 17 | 20 | 20 | 16 | 17 | 14 | 22 | 20 | 15 | 18 | – |
| O=S(=O)(Cc1nnc(CS(=O)(=O)c2c[nH]nc2S(=O)(=O)c2ccccc2)o1)Nc1ccccc1 | inactive | 10 | 13 | 12 | 15 | 15 | 10 | 12 | 10 | 17 | 15 | 12 | 13 | – |
| Cc1ccc(NS(=O)(=O)Cc2nnc(CS(=O)(=O)/C=C/S(=O)(=O)c3ccc(C)cc3)s2)cc1 | inactive | 18 | 21 | 20 | 23 | 23 | 18 | 20 | 14 | 25 | 23 | 16 | 21 | – |
| O=S(=O)(/C=C/S(=O)(=O)c1ccccc1)Cc1nnc(CS(=O)(=O)Nc2ccccc2)o1 | inactive | 10 | 12 | 13 | 14 | – | – | – | – | – | – | – | – | diameter of the inhibition zone (DIZ) (Penicillium chrysogenum [1]): inactive; diameter of the inhibition zone (DIZ) (Aspergillus niger [2]): inactive; diameter of the inhibition zone (DIZ) (Penicillium chrysogenum [4]): inactive; diameter of the inhibition zone (DIZ) (Pseudomonas aeruginosa [6]): inactive; diameter of the inhibition zone (DIZ) (Klebsiella pneumoniae [7]): inactive; diameter of the inhibition zone (DIZ) (Klebsiella pneumoniae [10]): inactive; diameter of the inhibition zone (DIZ) (Pseudomonas aeruginosa [11]): inactive; diameter of the inhibition zone (DIZ) (Aspergillus niger [12]): inactive |
| O=S(=O)(Cc1nnc(CS(=O)(=O)c2c[nH]nc2S(=O)(=O)c2ccc(Cl)cc2)s1)Nc1ccc(Cl)cc1 | inactive | 27 | 28 | 29 | 31 | 34 | 30 | 31 | 24 | 33 | 30 | 26 | 32 | – |
